Test results as given in ChEMBL document CHEMBL1833940, “Discovery of 3-(2,6-dichloro-3,5-dimethoxy-phenyl)-1-{6-[4-(4-ethyl-piperazin-1-yl)-phenylamino]-pyrimidin-4-yl}-1-methyl-urea (NVP-BGJ398), a potent and selective inhibitor of the fibroblast growth factor receptor family of receptor tyrosine kinase” (J Med Chem, 2011).
Active and inactive are the calls of the source. No cut-off for these calls is given here.

How the values were obtained:
[1] = Cmax in plasma of RT112/luc1 cells implanted athymic nude mouse at 5 mg/kg, iv by LC/MS/MS analysis; type: ADME, organism-based; design: dose 5 mg/kg, route intravenous
Procedure, shortened: (§1)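 Female athymic nude mice carried subcutaneous RT112/luc1 tumors (5×10^6 cells, 50% Matrigel; about 300–400 mm3). Dosing was either 5 mg/kg iv by tail vein in NMP/PEG200 (1:9) or 20 mg/kg oral suspension in PEG300/D5W (2:1). Groups of mice (n = 4) were sacrificed at 0.083–24 h. Plasma and tumor levels were measured by LC-MS/MS (LOQ 5 ng/mL, 10 ng/g).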

[2] = Tmax in tumor of RT112/luc1 cells implanted athymic nude mouse at 5 mg/kg, iv by LC/MS/MS analysis; type: ADME, organism-based, Neoplasm; design: dose 5 mg/kg, route intravenous
Procedure, shortened: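 Female athymic nude mice carrying subcutaneous RT112/luc1 tumors (ca. 300–400 mm3). Dosing was 5 mg/kg iv by tail vein in NMP/PEG200 (1:9) or 20 mg/kg by oral gavage as a suspension in PEG300/D5W (2:1). Groups (n = 4) were sacrificed from 0.083 to 24 h. Plasma and tumor were measured by LC-MS/MS (LOQ 5 ng/mL, 10 ng/g). Noncompartmental analysis used the linear trapezoidal AUC; F was calculated from dose-normalized AUC.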

[3] = Half life in plasma of RT112/luc1 cells implanted athymic nude mouse at 5 mg/kg, iv by LC/MS/MS analysis; type: ADME, organism-based; design: dose 5 mg/kg, route intravenous; procedure, shortened: as §1
[4] = Apparent terminal half life in Wistar rat at 5 mg/kg, iv by LC-MS/MS analysis; type: ADME, organism-based; design: dose 5 mg/kg, route intravenous; conditions: in vivo, read-out: t1/2 lambda z (converted)
Procedure, shortened: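 Female Wistar rats. IV: 5 mg/kg into the femoral vein as a solution in NMP/PEG200 (1:9, v/v). Oral: monophosphate salt at 10 mg/kg (free base equivalents) as a solution in acetic acid–acetate buffer pH 4.6/PEG300. Plasma was taken by sublingual bleeding at 0.083–24 h, from staggered groups (n = 4) or one sequentially bled group. Assayed by LC-MS/MS (LOQ 10 ng/mL); noncompartmental analysis.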

[5] = Clearance in Wistar rat at 5 mg/kg, iv by LC-MS/MS analysis; type: ADME, organism-based; design: dose 5 mg/kg, route intravenous; conditions: in vivo
Procedure, shortened: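 Female Wistar rats received either an iv femoral-vein dose of 5 mg/kg in NMP/PEG200 (1:9) or an oral dose of monophosphate salt at 10 mg/kg (free base) in acetate buffer pH 4.6/PEG300. Plasma was sampled by sublingual bleeding at 0.083–24 h (n = 4 staggered, or n = 3–4 serial). Plasma levels were measured by LC-MS/MS (LOQ 10 ng/mL).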

SW780 = assay: Antiproliferative activity against human SW780 cells overexpressing wild type FGFR3 after 72 hrs; type: functional, cell-based; conditions: SW780, 72 h
Procedure, shortened: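 Bladder cancer lines from ATCC or DSMZ were seeded in 96-well plates (RT4, RT112 at 8500 cells/well; others at 5000 cells/well) in growth medium. Compound dilutions or DMSO were added 24 h later and incubated 72 h. Cells were fixed with glutaraldehyde, stained with 0.05% methylene blue and eluted with 3% HCl, then OD650 nm was read.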

[6] = molecular target: Serine/threonine-protein kinase mTOR (Homo sapiens, UniProt P42345); assay: Inhibition of recombinant mTOR by luminescent kinase assay
[7] = molecular target: Cyclin-dependent kinase 1 (Homo sapiens, UniProt P06493); assay: Inhibition of recombinant CDK1
Sequence of Cyclin-dependent kinase 1 (P06493 whole entry): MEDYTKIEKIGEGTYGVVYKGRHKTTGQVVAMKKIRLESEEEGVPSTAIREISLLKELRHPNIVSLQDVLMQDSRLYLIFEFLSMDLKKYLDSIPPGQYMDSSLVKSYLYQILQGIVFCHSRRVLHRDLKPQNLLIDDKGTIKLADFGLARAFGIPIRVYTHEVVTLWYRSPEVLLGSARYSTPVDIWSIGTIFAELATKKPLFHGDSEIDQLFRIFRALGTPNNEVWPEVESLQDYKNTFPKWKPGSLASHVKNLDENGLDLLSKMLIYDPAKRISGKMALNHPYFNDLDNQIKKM
Procedure, shortened: (§2)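 Purified recombinant kinases under optimized conditions with peptide substrates. ATP was set at each kinase's Km. Phosphorylation was read by microfluidic mobility-shift separation of substrate and product; IC50 determined.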

[8] = molecular target: Mitogen-activated protein kinase kinase kinase 8 (Homo sapiens, UniProt P41279); assay: Inhibition of recombinant COT
Sequence of Mitogen-activated protein kinase kinase kinase 8 (P41279 whole entry): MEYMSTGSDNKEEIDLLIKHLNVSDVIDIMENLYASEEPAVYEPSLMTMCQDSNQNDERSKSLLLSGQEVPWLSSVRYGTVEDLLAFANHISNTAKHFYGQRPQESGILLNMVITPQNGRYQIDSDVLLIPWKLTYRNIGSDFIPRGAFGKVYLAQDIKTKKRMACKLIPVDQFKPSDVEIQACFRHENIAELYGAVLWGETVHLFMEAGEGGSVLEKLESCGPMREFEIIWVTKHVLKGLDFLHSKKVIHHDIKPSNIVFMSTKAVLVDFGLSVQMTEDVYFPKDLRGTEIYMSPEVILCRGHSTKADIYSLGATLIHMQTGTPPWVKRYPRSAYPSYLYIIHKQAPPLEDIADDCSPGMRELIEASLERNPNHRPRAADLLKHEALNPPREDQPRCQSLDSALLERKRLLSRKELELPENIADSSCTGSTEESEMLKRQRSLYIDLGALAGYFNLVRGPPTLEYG
Procedure, shortened: (§3)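 Purified recombinant kinases under optimized conditions, with peptide substrates and ATP at each kinase's Km. Phosphorylation was read out by microfluidic mobility shift, and IC50 values were obtained.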

[9] = molecular target: Receptor tyrosine-protein kinase erbB-2 (Homo sapiens, UniProt P04626); assay: Inhibition of recombinant ERBB2; procedure, shortened: as §2
Ephrin type-B receptor 4 = Ephrin type-B receptor 4 (Homo sapiens, UniProt P54760); assay: Inhibition of recombinant EPHB4; procedure, shortened: as §3
Insulin receptor = Insulin receptor (Homo sapiens, UniProt P06213); assay: Inhibition of recombinant INSR; procedure, shortened: as §3
Sequence of Insulin receptor (P06213 28-758 limits assumed): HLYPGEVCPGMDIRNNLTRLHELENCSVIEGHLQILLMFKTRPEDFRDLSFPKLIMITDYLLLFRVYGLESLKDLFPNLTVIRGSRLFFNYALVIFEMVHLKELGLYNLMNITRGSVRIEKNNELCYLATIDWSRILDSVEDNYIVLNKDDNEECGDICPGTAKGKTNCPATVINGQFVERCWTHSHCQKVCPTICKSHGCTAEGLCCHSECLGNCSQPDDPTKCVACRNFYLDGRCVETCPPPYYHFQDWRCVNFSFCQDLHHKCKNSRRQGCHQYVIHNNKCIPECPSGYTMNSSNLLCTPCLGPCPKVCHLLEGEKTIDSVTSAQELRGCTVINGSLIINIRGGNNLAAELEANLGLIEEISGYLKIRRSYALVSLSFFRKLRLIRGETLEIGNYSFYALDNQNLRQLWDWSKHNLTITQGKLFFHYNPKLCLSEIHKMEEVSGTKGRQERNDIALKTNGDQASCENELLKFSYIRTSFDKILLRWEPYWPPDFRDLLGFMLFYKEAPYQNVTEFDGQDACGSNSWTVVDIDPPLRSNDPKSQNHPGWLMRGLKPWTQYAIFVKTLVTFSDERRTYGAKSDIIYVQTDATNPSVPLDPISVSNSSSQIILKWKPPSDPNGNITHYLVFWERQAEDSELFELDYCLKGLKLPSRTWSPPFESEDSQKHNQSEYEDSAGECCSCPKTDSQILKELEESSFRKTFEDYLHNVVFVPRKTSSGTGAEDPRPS
Sequence of Insulin receptor (P06213 763-1382 limits assumed): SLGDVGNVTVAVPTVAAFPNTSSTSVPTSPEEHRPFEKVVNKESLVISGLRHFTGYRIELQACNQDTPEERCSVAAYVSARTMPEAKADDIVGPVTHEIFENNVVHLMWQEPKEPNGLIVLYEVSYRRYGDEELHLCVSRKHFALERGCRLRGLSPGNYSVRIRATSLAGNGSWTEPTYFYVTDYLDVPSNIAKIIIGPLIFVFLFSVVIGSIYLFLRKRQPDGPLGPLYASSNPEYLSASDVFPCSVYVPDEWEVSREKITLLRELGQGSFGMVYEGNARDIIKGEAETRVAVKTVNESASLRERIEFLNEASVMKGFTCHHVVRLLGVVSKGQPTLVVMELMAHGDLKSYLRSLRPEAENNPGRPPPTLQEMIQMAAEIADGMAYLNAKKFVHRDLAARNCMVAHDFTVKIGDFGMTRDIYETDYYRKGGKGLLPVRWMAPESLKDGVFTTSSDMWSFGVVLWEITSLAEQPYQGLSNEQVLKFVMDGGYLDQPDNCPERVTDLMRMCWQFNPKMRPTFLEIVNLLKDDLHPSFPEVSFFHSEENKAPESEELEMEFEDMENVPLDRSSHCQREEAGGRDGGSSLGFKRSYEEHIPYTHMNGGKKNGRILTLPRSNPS

[10] = molecular target: Interleukin-1 receptor-associated kinase 4 (Homo sapiens, UniProt Q9NWZ3); assay: Inhibition of recombinant IRAK4; procedure, shortened: as §2
[11] = molecular target: Tyrosine-protein kinase JAK1 (Homo sapiens, UniProt P23458); assay: Inhibition of recombinant JAK1; procedure, shortened: as §2
[12] = molecular target: Serine/threonine-protein kinase pim-2 (Homo sapiens, UniProt Q9P1W9); assay: Inhibition of recombinant PIM2; procedure, shortened: as §2
Sequence of Serine/threonine-protein kinase pim-2 (Q9P1W9 whole entry): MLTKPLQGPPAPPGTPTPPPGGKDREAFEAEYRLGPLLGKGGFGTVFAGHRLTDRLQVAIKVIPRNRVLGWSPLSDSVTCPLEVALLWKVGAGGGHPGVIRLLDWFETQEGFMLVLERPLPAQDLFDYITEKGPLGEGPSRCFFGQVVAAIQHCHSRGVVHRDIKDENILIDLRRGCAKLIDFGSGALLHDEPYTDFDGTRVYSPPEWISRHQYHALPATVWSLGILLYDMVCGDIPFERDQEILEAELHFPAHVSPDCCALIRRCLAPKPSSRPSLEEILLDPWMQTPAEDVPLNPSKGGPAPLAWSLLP

[13] = Inhibition of recombinant S6K
Procedure, shortened: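 Purified recombinant kinases with peptide substrates and ATP at each kinase's Km. Read-out was microfluidic mobility shift.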

[14] = molecular target: Phosphatidylinositol 3-kinase catalytic subunit type 3 (Homo sapiens, UniProt Q8NEB9); assay: Inhibition of recombinant VPS34 by luminescent kinase assay
Sequence of Phosphatidylinositol 3-kinase catalytic subunit type 3 (Q8NEB9 whole entry): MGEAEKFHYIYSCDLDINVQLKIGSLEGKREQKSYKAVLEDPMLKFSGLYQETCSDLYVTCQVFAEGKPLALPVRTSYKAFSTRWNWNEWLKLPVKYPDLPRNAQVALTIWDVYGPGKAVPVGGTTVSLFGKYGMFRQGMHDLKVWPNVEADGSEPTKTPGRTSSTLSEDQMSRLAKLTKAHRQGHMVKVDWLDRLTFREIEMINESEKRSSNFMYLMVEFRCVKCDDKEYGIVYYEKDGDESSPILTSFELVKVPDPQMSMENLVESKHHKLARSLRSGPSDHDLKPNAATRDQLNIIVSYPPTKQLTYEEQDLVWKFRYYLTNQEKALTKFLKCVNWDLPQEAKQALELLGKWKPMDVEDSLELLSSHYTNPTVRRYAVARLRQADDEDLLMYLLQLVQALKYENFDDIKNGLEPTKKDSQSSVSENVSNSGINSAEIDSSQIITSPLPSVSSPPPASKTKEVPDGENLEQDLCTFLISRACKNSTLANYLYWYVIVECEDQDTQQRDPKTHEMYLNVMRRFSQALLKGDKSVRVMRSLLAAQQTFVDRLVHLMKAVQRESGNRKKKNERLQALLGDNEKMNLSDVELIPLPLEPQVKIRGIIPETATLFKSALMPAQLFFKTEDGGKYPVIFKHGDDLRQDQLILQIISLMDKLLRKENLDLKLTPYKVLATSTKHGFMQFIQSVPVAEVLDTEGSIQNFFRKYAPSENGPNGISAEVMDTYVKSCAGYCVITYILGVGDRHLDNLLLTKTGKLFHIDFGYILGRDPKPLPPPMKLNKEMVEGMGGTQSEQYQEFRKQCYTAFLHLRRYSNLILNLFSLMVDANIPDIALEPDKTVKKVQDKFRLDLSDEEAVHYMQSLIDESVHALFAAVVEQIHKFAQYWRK

Rattus norvegicus [15] = assay: Toxicity in nude Rowett rat xenografted with human RT112 cells assessed as body weight loss at 5 mg/kg, po qd administered for 20 days; type: organism-based, RT-112; design: dose 5 mg/kg, route oral; conditions: in vivo, 480 h
Procedure, shortened: (§4)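 Female nude Rowett rats carried subcutaneous RT112 tumors (1 × 10^6 cells in Matrigel), starting at about 100 mm3. The monophosphate salt was gavaged daily for 20 days at 5, 10 or 15 mg/kg (free base) in acetate buffer pH 4.6/PEG300 (1:1), n = 8. Body weight and morbidity were monitored; ANOVA with Dunnett's test.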

RT-112 = assay: Antitumor activity against human RT112 cells xenografted in nude Rowett rat assessed as tumour stasis at 5 mg/kg, po qd administered for 20 days; type: functional, organism-based; design: dose 5 mg/kg
Procedure, shortened: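 Female nude Rowett rats aged 6–9 weeks were given 1×10^6 RT112 cells subcutaneously in HBSS/50% Matrigel. Treatment began at about 100 mm3 mean tumor volume (n = 8): monophosphate salt in acetate buffer pH 4.6/PEG300 (1:1) by gavage, 5 mL/kg, at 5, 10, 15 mg/kg/qd free base for 20 days. Tumors were measured by caliper (L×W×H×π/6). Readouts were T/C and % regression from start volume.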

Rattus norvegicus [16] = assay: Toxicity in nude Rowett rat xenografted with human RT112 cells assessed as weight loss at 10 mg/kg, po qd administered for 20 days; type: organism-based, RT-112; design: dose 10 mg/kg, route oral; conditions: in vivo, 480 h; procedure, shortened: as §4
Tumour [17] = assay: Drug uptake in tumour of nude Rowett rat bearing human RT112 cells at 8.51 mg/kg, po administered as a single dose after 16 hrs by LC-MS/MS analysis; type: ADME, organism-based, Neoplasm, RT-112; design: dose 8.51 mg/kg, route oral; conditions: in vivo
Procedure, shortened: (§5)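 Nude Rowett rats bearing subcutaneous RT112 tumors (n = 4) received a single gavage of monophosphate salt at 4.25 or 8.51 mg/kg free base in acetate buffer pH 4.6/PEG300. Tumors were collected at intervals after dosing, frozen and homogenized in an equal volume of ice-cold PBS. Compound levels were measured by LC-MS/MS (LOQ 3 ng/mL).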

Tumour [18] = assay: Drug uptake in tumour of nude Rowett rat bearing human RT112 cells at 8.51 mg/kg, po administered as a single dose after 24 hrs by LC-MS/MS analysis; type: ADME, organism-based, Neoplasm, RT-112; design: dose 8.51 mg/kg, route oral; conditions: in vivo; procedure, shortened: as §5
[19] = molecular target: ALK tyrosine kinase receptor (Homo sapiens, UniProt Q9UM73); assay: Inhibition of recombinant ALK; procedure, shortened: as §3
Sequence of ALK tyrosine kinase receptor (Q9UM73 whole entry): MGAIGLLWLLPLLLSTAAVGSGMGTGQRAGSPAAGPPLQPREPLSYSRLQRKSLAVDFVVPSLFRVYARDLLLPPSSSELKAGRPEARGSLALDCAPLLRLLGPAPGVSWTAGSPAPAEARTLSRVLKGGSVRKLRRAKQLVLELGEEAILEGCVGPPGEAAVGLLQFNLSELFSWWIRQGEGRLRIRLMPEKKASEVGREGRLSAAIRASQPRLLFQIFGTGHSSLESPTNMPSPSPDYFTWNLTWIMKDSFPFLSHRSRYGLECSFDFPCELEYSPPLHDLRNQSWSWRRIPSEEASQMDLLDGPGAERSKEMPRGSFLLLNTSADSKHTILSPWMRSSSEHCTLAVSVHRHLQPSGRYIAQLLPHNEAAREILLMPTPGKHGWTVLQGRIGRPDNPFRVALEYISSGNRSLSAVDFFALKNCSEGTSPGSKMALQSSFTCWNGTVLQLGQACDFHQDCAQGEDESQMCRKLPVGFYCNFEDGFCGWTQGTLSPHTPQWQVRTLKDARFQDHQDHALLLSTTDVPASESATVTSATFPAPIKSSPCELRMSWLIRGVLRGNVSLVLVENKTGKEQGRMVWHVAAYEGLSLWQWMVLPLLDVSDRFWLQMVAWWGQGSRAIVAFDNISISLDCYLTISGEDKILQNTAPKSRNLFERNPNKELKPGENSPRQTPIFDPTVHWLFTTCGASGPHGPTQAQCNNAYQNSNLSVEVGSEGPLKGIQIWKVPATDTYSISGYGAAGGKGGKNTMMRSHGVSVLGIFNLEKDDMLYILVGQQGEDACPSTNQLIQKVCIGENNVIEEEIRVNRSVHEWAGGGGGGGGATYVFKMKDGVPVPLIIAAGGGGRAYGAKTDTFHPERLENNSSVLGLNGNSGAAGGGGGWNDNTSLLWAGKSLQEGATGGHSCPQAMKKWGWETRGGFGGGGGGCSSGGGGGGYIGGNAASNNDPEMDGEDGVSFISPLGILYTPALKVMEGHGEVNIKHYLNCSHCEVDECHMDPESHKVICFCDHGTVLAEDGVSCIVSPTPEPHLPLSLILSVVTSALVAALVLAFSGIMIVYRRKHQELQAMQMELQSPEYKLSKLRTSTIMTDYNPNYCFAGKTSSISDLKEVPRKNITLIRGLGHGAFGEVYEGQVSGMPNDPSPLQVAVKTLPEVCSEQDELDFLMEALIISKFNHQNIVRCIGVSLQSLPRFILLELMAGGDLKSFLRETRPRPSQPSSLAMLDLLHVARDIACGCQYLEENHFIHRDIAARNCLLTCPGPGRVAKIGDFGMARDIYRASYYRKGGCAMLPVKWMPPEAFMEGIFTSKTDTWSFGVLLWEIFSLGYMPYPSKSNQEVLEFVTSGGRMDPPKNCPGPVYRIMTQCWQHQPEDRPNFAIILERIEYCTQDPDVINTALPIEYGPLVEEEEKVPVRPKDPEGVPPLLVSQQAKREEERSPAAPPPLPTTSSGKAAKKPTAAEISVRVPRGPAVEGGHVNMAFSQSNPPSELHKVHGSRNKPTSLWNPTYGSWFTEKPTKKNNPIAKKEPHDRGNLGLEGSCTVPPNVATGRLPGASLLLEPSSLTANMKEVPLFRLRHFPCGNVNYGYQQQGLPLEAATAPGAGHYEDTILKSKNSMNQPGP

Cmax [1]: 860 nM
Tmax [2]: 2 h
half-life [3]: 9.3 h
half-life [4]: 4.5 h
clearance [5]: 60 mL/min/kg
IC50 (SW780): 0.032 µM
IC50 [6]: > 10 µM
IC50 [7]: > 10 µM
IC50 [8]: > 10 µM
IC50 [9]: > 10 µM
IC50 (Ephrin type-B receptor 4): > 10 µM
IC50 (Insulin receptor): > 10 µM
IC50 [10]: > 10 µM
IC50 [11]: > 10 µM
IC50 [12]: > 10 µM
IC50 [13]: > 10 µM
IC50 [14]: > 10 µM
Drug uptake (Tumour [17]): 0.62 nmol/g
Drug uptake (Tumour [18]): 0.32 nmol/g
IC50 [19]: > 10 µM
SMILES: CCN1CCN(c2ccc(Nc3cc(N(C)C(=O)Nc4c(Cl)c(OC)cc(OC)c4Cl)ncn3)cc2)CC1.O=P(O)(O)O [INFIGRATINIB PHOSPHATE]
Activity (Rattus norvegicus [15]): Non-toxic
Activity (RT-112): Active
Activity (Rattus norvegicus [16]): 4%
